In ChEMBL document CHEMBL1128398, “Structure-activity relationship of alpha-galactosylceramides against B16-bearing mice” (1995):

Assays:
[1] = system: B16; assay: Tumor Growth Inhibitory effect (TGIR) on mice subcutaneously inoculated with B16 cells (compound plus MMC); assay type: functional, Mus musculus; parameters: concentration or dose not given beside the values
Summary of the method: (§1)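 Groups of six female BDF1 mice received B16 melanoma (1 × 10^6 cells/mouse) s.c. on day 0. AGL analogues were given i.v. at 100 μg/kg on days 1, 5 and 9, and MMC at 5 mg/kg i.p. on day 1; controls were untreated. Tumor volume (length × width × height/2, by callipers) was read on days 8, 12, 16 and 20. TGIR = [1 − mean test volume/mean control volume] × 100, and the maximum value is reported.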

[2] = system: B16; assay: Tumor Growth Inhibitory effect (TGIR) on mice subcutaneously inoculated with B16 cells (compound alone (single)); assay type: functional, Mus musculus; parameters: concentration or dose not given beside the values; summary of the method: as §1
[3] = system: B16; assay: Tumor Growth Inhibitory effect (TGIR) on mice subcutaneously inoculated with B16 cells (chemotherapeutic agent, mitomycin C (MMC)); assay type: functional, Mus musculus; parameters: concentration or dose not given beside the values; summary of the method: as §1
[4] = species on record: Mus musculus; assay: Lymphocyte Proliferation Stimulatory effect was tested on mouse spleen cells and evaluated for at 6 h [3H]TdR (tritium-thymidine) pulse and uptake into cells at 100 ng/mL; assay type: functional
Summary of the method: (§2)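 BALB/c spleen cells (2 × 10^5 cells/well, no stimulator cells) were cultured in 10% FCS RPMI 1640 with compound at 37 °C in 5% CO2 for 2–3 days. A 6 h [3H]TdR pulse followed, and uptake was counted by liquid scintillation. Run in triplicate.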

[5] = species on record: Mus musculus; assay: Lymphocyte Proliferation Stimulatory effect was tested on mouse spleen cells and evaluated for at 6 h [3H]TdR (tritium-thymidine) pulse and uptake into cells at 1 ng/mL; assay type: functional; summary of the method: as §2
[6] = species on record: Mus musculus; assay: Lymphocyte Proliferation Stimulatory effect was tested on mouse spleen cells and evaluated for at 6 h [3H]TdR (tritium-thymidine) pulse and uptake into cells at 10 ng/mL; assay type: functional; summary of the method: as §2

| Structure (SMILES) | Control [1] | Control [2] | Tumor growth inhibition ratio (max TGIR) [3] | Control [4] | Control [5] | Control [6] |
| --- | --- | --- | --- | --- | --- | --- |
| CCCCCCCCCCCCCCCCCCCCCC(=O)N[C@@H](CO[C@H]1O[C@@H](CO)[C@H](O)[C@H](O)[C@@H]1O)[C@H](O)CCCCCCCCCCCCCCC | 85% | 56.9% | 39.4% | 875% | 378% | 992% |
| CCCCCCCCCCCCCCCCCCCCCC[C@@H](O)C(=O)N[C@@H](CO[C@H]1O[C@@H](CO)[C@H](O)[C@H](O)[C@@H]1O)[C@H](O)[C@H](O)CCCCCCCCCCCCCC | 91.9% | 57.9% | 64% | 1552% | 1060% | 1405% |
| CCCCCCCCCCCCCCCCCCCC(=O)N[C@@H](CO[C@H]1O[C@@H](CO)[C@H](O)[C@H](O)[C@@H]1O)[C@H](O)CCCCCCCCCCCCCCC | 90.4% | 53.1% | 39.4% | 1009% | 177% | 791% |
| CCCCCCCCCCCCCCCCCCCCCCCC(=O)N[C@H](CCCCCCCCCCCCCCCC)CO[C@H]1O[C@@H](CO)[C@H](O)[C@H](O)[C@@H]1O | 91.4% | 40.7% | 80% | 147% | 90% | 100% |
| CCCCCCCCCCCCCCCCCCCCCCCC(=O)N[C@@H](CO[C@H]1O[C@@H](CO)[C@H](O)[C@H](O)[C@@H]1O)[C@H](O)CCCCCCCCCCCCCCC | 99.1% | 68.9% | 64% | 1494% | 1115% | 1432% |
| CCCCCCCCCCCCCCCCCCCCCC[C@@H](O)C(=O)N[C@@H](CO[C@H]1O[C@@H](CO)[C@H](O)[C@H](O)[C@@H]1O)[C@H](O)[C@H](O)CCCCCCCCCCC | 77.4% | 94.1% | 46.5% | 838% | 330% | 676% |
| CCCCCCCCCCCCCCC[C@@H](O)[C@H](CO[C@H]1O[C@@H](CO)[C@H](O)[C@H](O)[C@@H]1O)NC(=O)CCCCCCCCCCCCC | 84.4% | 54.2% | 64.1% | 1664% | 249% | 1010% |
| CCCCCCCCCCCCCCCCCCCCCC[C@@H](O)C(=O)N[C@@H](CO[C@H]1O[C@@H](CO)[C@H](O)[C@H](O)[C@@H]1O)[C@H](O)[C@H](O)CCCCCCCCCCCCC | 90.6% | 82.4% | 61.5% | 1202% | 520% | 1491% |
| CCCCCCCCCCCCCCCCCCCCCCCC[C@@H](O)C(=O)N[C@@H](CO[C@H]1O[C@@H](CO)[C@H](O)[C@H](O)[C@@H]1O)[C@H](O)[C@H](O)CCCCCCCCCCCCCCCC | 94.3% | 92.8% | 87.3% | 481% | 153% | 482% |
| CCCCCCCCCCCCCCCCCC(=O)N[C@@H](CO[C@H]1O[C@@H](CO)[C@H](O)[C@H](O)[C@@H]1O)[C@H](O)CCCCCCCCCCCCCCC | 80.3% | 78.1% | 64.1% | 645% | 155% | 383% |
| CCCCCCCCCCCCCCCCCCCCCCCC[C@@H](O)C(=O)N[C@@H](CO[C@H]1O[C@@H](CO)[C@H](O)[C@H](O)[C@@H]1O)[C@H](O)[C@H](O)CCCCCCCCCCCCCCC | 97.1% | 72.3% | 87.3% | 673% | 221% | 488% |
